{"source": "ChEMBL document CHEMBL1151800", "about": "“Synthesis, biological evaluation and SAR study of novel pyrazole analogues as inhibitors of Mycobacterium tuberculosis” (2008)", "test_system": "Mycobacterium tuberculosis", "experiment": "Antimycobacterial activity against Mycobacterium tuberculosis H37Rv ATCC 27294 after 21 to 28 days by twofold agar dilution method", "assay_type": "functional", "in_short": "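Twofold agar dilution on Middlebrook 7H11 agar with 10% OADC enrichment, compounds at […]. Each well received 10 μL of H37Rv suspension at 1.5 x 10⁵ cfu/mL grown in 7H9 broth with 10% ADC, giving a final inoculum of 1.5 x 10³ per well. Incubated 21–28 days. MIC read as lowest concentration completely inhibiting visible growth.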", "data": [{"smiles": "CC(C)c1[nH]n(-c2ccc(Cl)cc2)c(=O)c1C(=O)c1ccc(Cl)cc1", "values": [{"measurement": "MIC", "result": 32, "unit": "µg/mL"}]}, {"smiles": "Cc1[nH]n(-c2ccc(Br)cc2)c(=O)c1C(=O)c1ccc(Cl)cc1", "values": [{"measurement": "MIC", "result": 4, "unit": "µg/mL"}]}, {"smiles": "O=C(c1ccc(Cl)cc1)c1c(-c2ccccc2)[nH]n(-c2ccccc2)c1=O", "values": [{"measurement": "MIC", "result": 32, "unit": "µg/mL"}]}, {"smiles": "O=C(c1ccc(Cl)cc1)c1c(C(F)(F)F)[nH]n(-c2ccc(Cl)cc2)c1=O", "values": [{"measurement": "MIC", "result": "> 64", "unit": "µg/mL"}]}, {"smiles": "Cc1[nH]n(-c2ccc(C(C)C)cc2)c(=O)c1C(=O)c1ccc(Cl)cc1", "values": [{"measurement": "MIC", "result": 16, "unit": "µg/mL"}]}, {"smiles": "CC(C)c1[nH]n(-c2ccccc2)c(=O)c1C(=O)c1ccc(Cl)cc1", "values": [{"measurement": "MIC", "result": 64, "unit": "µg/mL"}]}, {"smiles": "Cc1ccc(-n2[nH]c(-c3ccccc3)c(C(=O)c3ccc(Cl)cc3)c2=O)cc1", "values": [{"measurement": "MIC", "result": 32, "unit": "µg/mL"}]}, {"smiles": "Cc1[nH]n(-c2ccc(F)cc2)c(=O)c1C(=O)c1ccc(Cl)cc1", "values": [{"measurement": "MIC", "result": 12.5, "unit": "µg/mL"}]}, {"smiles": "Cc1[nH]n(-c2ccc(Cl)cc2)c(=O)c1C(=O)c1ccc(Cl)cc1", "values": [{"measurement": "MIC", "result": 6.25, "unit": "µg/mL"}]}, {"smiles": "O=C(c1ccc(Cl)cc1)c1c(C(F)(F)F)[nH]n(-c2ccccc2)c1=O", "values": [{"measurement": "MIC", "result": "> 64", "unit": "µg/mL"}]}, {"smiles": "CC(C)c1ccc(-n2[nH]c(-c3ccccc3)c(C(=O)c3ccc(Cl)cc3)c2=O)cc1", "values": [{"measurement": "MIC", "result": 32, "unit": "µg/mL"}]}, {"smiles": "O=C(c1ccc(Cl)cc1)c1c(-c2ccccc2)[nH]n(-c2ccc(Cl)cc2)c1=O", "values": [{"measurement": "MIC", "result": 16, "unit": "µg/mL"}]}, {"smiles": "Cc1ccc(-n2nc(C)c(C(=O)c3ccc(Cl)cc3)c2O)cc1", "values": [{"measurement": "MIC", "result": 16, "unit": "µg/mL"}]}, {"smiles": "Cc1c(C(=O)c2ccc(Cl)cc2)c(=O)n(-c2ccc(Cl)cc2)n1Cc1ccc(F)cc1", "values": [{"measurement": "MIC", "result": 32, "unit": "µg/mL"}]}, {"smiles": "Cc1c(C(=O)c2ccc(Cl)cc2)c(=O)n(-c2ccc(Cl)cc2)n1Cc1ccccc1", "values": [{"measurement": "MIC", "result": 16, "unit": "µg/mL"}]}, {"smiles": "Cc1c(C(=O)c2ccc(Cl)cc2)c(=O)n(-c2ccccc2)n1C", "values": [{"measurement": "MIC", "result": "> 100", "unit": "µg/mL"}]}, {"smiles": "Cc1c(C(=O)c2ccc(Cl)cc2)c(=O)n(-c2ccccc2)n1Cc1ccc(F)cc1", "values": [{"measurement": "MIC", "result": 32, "unit": "µg/mL"}]}, {"smiles": "Cc1c(C(=O)c2ccc(Cl)cc2)c(=O)n(-c2ccc(Cl)cc2)n1Cc1ccc([N+](=O)[O-])cc1", "values": [{"measurement": "MIC", "result": 32, "unit": "µg/mL"}]}, {"smiles": "Cc1c(C(=O)c2ccc(Cl)cc2)c(=O)n(-c2ccccc2)n1Cc1ccc([N+](=O)[O-])cc1", "values": [{"measurement": "MIC", "result": "> 32", "unit": "µg/mL"}]}, {"smiles": "Cc1nn(-c2ccccc2)c(O)c1C(=O)c1ccc(Cl)cc1", "values": [{"measurement": "MIC", "result": 6.25, "unit": "µg/mL"}]}, {"smiles": "Cc1c(C(=O)c2ccc(Cl)cc2)c(=O)n(-c2ccccc2)n1Cc1ccccc1", "values": [{"measurement": "MIC", "result": "> 64", "unit": "µg/mL"}]}]}
